CHOP UPR activ – activators of apoptotic arm of unfolded protein response (CHOP) | CHO-CHOP luciferase reporter, UPR activation, luminescence; percent of tunicamycin response over DMSO baseline | activation, % at 10 µM | 0.34% of 330,000 active | AID 449763;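 active = at 10 µM dose, activation of 40% or more, normalized to positive control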
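Evaluation: % reporter activation, DMSO baseline versus tunicamycin full activation; System: CHO-CHOP luciferase reporter cell line; Input: 500 cells/well; Incubation: 6 h compound treatment, 37 °C; Measured by: Steady-Glo luciferase luminescence; Dosing: one dose, 10 µM in 0.5% DMSO; Buffer or medium: F12 medium, 10% FBS; Benchmarks: positive tunicamycin 10 µg/mL, negative DMSO alone.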
Gli-Sufu antag – Gli-Sufu pathway antagonism; Sufu-KO-LIGHT fibroblasts, Gli luciferase reporter luminescence; inhibition, % at 5 µM; 0.74% of 340,000 active;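 active = inhibition above about 55%, limit read from the data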
697 NFkB inh – lowers PMA/ionomycin-induced NF-kB signal in 697 B cells. 697 B-cell NF-kB luciferase reporter, 16 h. inhibition, % at 4 µM. 0.33% of 330,000 active. AID 435022; in the data active = inhibition above about 35%
CHOP inhibitor – CHOP inhibition in unfolded protein response; CHO-K1 CHOP-promoter luciferase, tunicamycin-induced, 15-18 h; inhibition, % at 10 µM; 3.8% of 220,000 active; AID 2732;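 active = compounds that reduced the stress-induced luciferase reporter signal by more than about 70% of percent inhibition, limit read from the data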
Jurkat NFkB inh – inhibitors of the PMA/ionomycin-induced NF-kB reporter in Jurkat cells | PMA/ionomycin-induced NF-kB luciferase reporter, luminescence | inhibition, % at 4 µM | 0.53% of 330,000 active | AID 435003; in the data active = inhibition above about 50%
UPR XBP1 act – activators of adaptive arm of unfolded protein response (XBP1); CHO-XBP1 luciferase reporter, IRE1-XBP1 UPR activation, luminescence; percent of tunicamycin response, DMSO as zero; activation, % at 20 µM; 0.33% of 330,000 active; AID 463104;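 active = versus positive control, 20 µM dose yields 30% or more activation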
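Assay system: IRE1-XBP1 luciferase reporter CHO line. Input: 1000 cells/well. Buffer or medium: F12 with 10% serum. Doses: 20 µM, 1% DMSO. Times: overnight seeding at 37 °C, 6 h compound treatment at 37 °C. Technique: Steady-Glo luciferase glow luminescence, 10 min after reagent addition.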
Gli antag conf – confirmation of Gli-SUFU pathway antagonists; shares compounds with Gli-Sufu antag; AID 602428; 40% of 2,500 active; Sufu-KO-LIGHT cells, Gli luciferase reporter, luminescence; inhibition, % at 5 µM;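 active = mean inhibition at 5 µM reaching about 45%, limit read from the data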
Gli cytotox – cytotoxicity counter-screen for Gli-SUFU antagonists. shares compounds with Gli-Sufu antag. Sufu-KO-LIGHT cells cytotoxicity, ATP luminescence. 32% of 2,500 active. cytotoxicity, % at 5 µM;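 active = mean cytotoxicity at 5 µM above about 25%, limit read from the data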;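 note: cells exposed to compound overnight for roughly 16 to 18 hours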
Wnt3a cs – inhibits Wnt3a reporter, counter-screen for Gli-SUFU antagonists | shares compounds with Gli-Sufu antag | Wnt-LIGHT cells, Wnt3a-driven luciferase reporter, luminescence | inhibition, % at 6.25 µM | 20% of 2,500 active | AID 651995;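 active = mean inhibition above about 25%, limit read from the data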
Of the large screens only hits and unclear results are named; the others gave an inactive call (follow-up assays come after a bar, where shown). Rows were chosen to be rich in hits. Some 3.9% of all compounds tested hit in one or more screens of this group.

c1ccc(CC2CCN(c3ncnc4sccc34)CC2)cc1	Gli-Sufu antag 66, CHOP inhibitor 74 (no result: CHOP UPR activ, 697 NFkB inh, Jurkat NFkB inh, UPR XBP1 act) | Gli antag conf 70 | Gli cytotox 33 | Wnt3a cs 35
COc1ccccc1C(=O)NC(=S)/C=C1/N(C)c2ccccc2C1(C)C	Gli-Sufu antag 78, CHOP inhibitor 73 | Gli antag conf inactive | Gli cytotox 26 | Wnt3a cs inactive
CN1/C(=C/C(=S)NC(=O)C2(C)CC2(Cl)Cl)C(C)(C)c2ccccc21 (stereo not drawn)	Gli-Sufu antag 60 | Gli antag conf inactive | Gli cytotox 26 | Wnt3a cs inactive
Cc1cc[n+](CC[n+]2ccc(C)cc2)cc1	none (no result: CHOP inhibitor)
Cc1ccc(S(=O)(=O)N2CCN(c3ncnc4sccc34)CC2)cc1	Gli-Sufu antag 63 (no result: CHOP inhibitor) | Gli antag conf 58 | Gli cytotox 34 | Wnt3a cs inactive
CCN(CC(=O)NCc1cccs1)C(=O)COc1ccc(C(C)=O)cc1	none (no result: CHOP inhibitor)
COc1ccc(N(C(=O)c2snc(C(N)=O)c2N)C(C(=O)NC2CCCC2)c2cccs2)c(OC)c1 (stereo not drawn)	none (no result: CHOP inhibitor)
CCNc1nc(CSc2ccccc2)nc2sc(C)c(C)c12	Gli-Sufu antag 69 | Gli antag conf inactive | Gli cytotox inactive | Wnt3a cs inactive
COc1cc(C(=O)NC2CCN(C)CC2)ccc1Nc1ncc2c(n1)N(Cc1ccccc1)CCC(=O)N2C	Gli-Sufu antag 91 (no result: CHOP UPR activ, 697 NFkB inh, CHOP inhibitor, Jurkat NFkB inh, UPR XBP1 act) | Gli antag conf 89 | Gli cytotox inactive | Wnt3a cs inactive
CC[C@]1(C(=O)OC)[C@H]2C(=O)N(C)C(=O)[C@H]2[C@H]2CN=C(SCc3ccc(C(=O)OC)cc3)N21	none (no result: CHOP inhibitor, Jurkat NFkB inh)
CC1CC1C(=O)Nc1ccc(S(=O)(=O)N2CCCCC2)cc1 (stereo not drawn)	none (no result: CHOP inhibitor)
COc1ccc(Nc2nc(N)c([N+](=O)[O-])c(NCCO)n2)cc1	none
O=C1CCCC(O)=C1C=NCc1ccccc1	Gli-Sufu antag 58 | Gli antag conf inactive | Gli cytotox inactive | Wnt3a cs inactive
CCN1C(=O)[C@H]2[C@H]3CN=C(SCC4CC4)N3[C@@](CC)(C(=O)OC)[C@H]2C1=O	none (no result: CHOP inhibitor, Jurkat NFkB inh)
Cc1[nH]n(-c2nc(-c3ccc(Cl)cc3)cs2)c(=O)c1N=Nc1ccc(O)cc1	Gli-Sufu antag 70 | Gli antag conf 71 | Gli cytotox 35 | Wnt3a cs 29
CN(C(=O)c1ccc(NC(=O)Cc2ccc(NC(=O)C3CCCN(C(=O)C4CCC4)C3)cc2)cc1)C1CC1 (stereo not drawn)	none (no result: CHOP inhibitor)
CC1CC(=O)N(c2ccc(C(C)C)cc2)C(=O)C1	none (no result: CHOP inhibitor) | Gli antag conf inactive | Gli cytotox inactive | Wnt3a cs inactive
COc1ccccc1NC(=O)c1ccccc1N(Cc1ccccc1)S(C)(=O)=O	none (no result: CHOP inhibitor)
Cc1cc(-c2cccs2)c2c(n1)sc1c(=O)[nH]c(=O)[nH]c12	Gli-Sufu antag 84 | Gli antag conf inactive | Gli cytotox 31 | Wnt3a cs inactive
N=c1nc2n(cc1F)C1OC(CO)C(O)C1O2 (stereo not drawn)	Gli-Sufu antag 56 (no result: CHOP UPR activ, 697 NFkB inh, CHOP inhibitor, Jurkat NFkB inh, UPR XBP1 act) | Gli antag conf 47 | Gli cytotox 26 | Wnt3a cs 36
Cc1ccccc1NC(=O)c1onc2c1CCCC2	Gli-Sufu antag 56 | Gli antag conf inactive | Gli cytotox inactive | Wnt3a cs inactive
CC(=O)c1sc(N/N=C\c2ccc(Br)cc2)nc1C	none
CN(Cc1nccs1)C(=O)c1cc(COc2cccc3cnccc23)on1	Gli-Sufu antag 58 (no result: CHOP inhibitor) | Gli antag conf inactive | Gli cytotox inactive | Wnt3a cs inactive
C=CCn1c(C)cc(C2=NNC(=NC(C)(C)C)SC2)c1C	Gli-Sufu antag 72 | Gli antag conf 75 | Gli cytotox 50 | Wnt3a cs 98
Cc1csc(N(C(=O)c2cccc(S(=O)(=O)N(C)C)c2)c2ccccc2)n1	Gli-Sufu antag 57 | Gli antag conf inactive | Gli cytotox inactive | Wnt3a cs inactive
CN1/C(=C\C(=S)Nc2ccccc2)C(C)(C)c2ccccc21	Gli-Sufu antag 65 | Gli antag conf 74 | Gli cytotox inactive | Wnt3a cs 28
Cc1ccc(NC(=O)c2sc(Cl)nc2-c2ccccc2)cc1	none
Cc1cc(NS(=O)(=O)c2ccc(NC(=O)c3ccccc3C)cc2)no1	none (no result: CHOP inhibitor)
CCn1c(CNC(=O)COc2ccc(C(C)C)cc2)nnc1SCC(=O)Nc1ccccc1	none
CCOC(=O)C1CCN(C(=O)C2CCN(c3ncnc4c3nc3n4CCCCC3)CC2)CC1	none (no result: CHOP inhibitor)
CCO[C@@H]1OC(C(=O)NCc2nc3ccccc3[nH]2)=C[C@H](C2CC2)[C@H]1CCCO	none
CC(=O)c1cccc(NC(=O)c2ccc(NS(C)(=O)=O)cc2)c1	none
COc1ccc(C(=O)Nc2nc3ccccc3s2)cc1OC	none
COc1ccc(S(=O)(=O)Nc2ccc(F)cc2F)cc1C(=O)N1CCOCC1	Gli-Sufu antag 61 (no result: CHOP inhibitor) | Gli antag conf inactive | Gli cytotox inactive | Wnt3a cs inactive
Cc1c(NC(=O)Cn2[nH]c(=O)c3ccccc3c2=O)c(=O)n(-c2ccccc2)n1C	none
COc1ccc(S(=O)(=O)Nc2ccc(F)c(F)c2)cc1Cl	none
CC(C)n1cnc2c(Nc3ccc(F)c(Cl)c3)nc(NCCO)nc21	none (no result: CHOP inhibitor)
O=c1c2ccccc2nc2n1C(CSCc1ccc(Cl)cc1Cl)CS2 (stereo not drawn)	none | Gli antag conf inactive | Gli cytotox 33 | Wnt3a cs inactive
Cc1ccc(-n2ncc3c(NCc4cccnc4)ncnc32)c(C)c1	none
CCc1cccc(NC(=O)C2CCCN2S(=O)(=O)c2cccc3cccnc23)c1 (stereo not drawn)	none (no result: CHOP inhibitor) | Gli antag conf inactive | Gli cytotox inactive | Wnt3a cs inactive
CN1/C(=C\C(=S)NC(=O)c2ccccc2Cl)C(C)(C)c2ccccc21	Gli-Sufu antag 73 | Gli antag conf 55 | Gli cytotox 31 | Wnt3a cs 30
CCCn1c(=N)c(C(=O)NC2CCCC2)cc2c(=O)n3cccc(C)c3nc21	none
Cc1ccc(OCCN2C(=O)C(=O)c3cc(C)ccc32)cc1	none
CC(NC(=O)c1cc2c(=O)n3ccccc3nc2n(CC2CCCO2)c1=N)c1ccccc1 (stereo not drawn)	Gli-Sufu antag 59 (no result: CHOP inhibitor) | Gli antag conf inactive | Gli cytotox inactive | Wnt3a cs inactive
Cc1ccccc1C[n+]1cccc2ccccc21	none (no result: CHOP inhibitor)
CCOCCCNC(=O)c1ccc2c(c1)ncn2-c1ccccc1OC	Gli-Sufu antag 61 (no result: CHOP inhibitor) | Gli antag conf inactive | Gli cytotox inactive | Wnt3a cs inactive
COc1ccc(NC(=O)c2sc3nc(N4CCOCC4)c4c(c3c2N)CC(C)(C)OC4)cc1	none (no result: CHOP inhibitor)
NS(=O)(=O)c1ccc(CCNc2ccccc2[N+](=O)[O-])cc1	none (no result: CHOP inhibitor)
CCCCc1ccc(N=N/C(C(=O)Nc2ccccc2OC)=C(/C)O)cc1	none
COc1cc(/C=C/C(=O)OCC(=O)Nc2cc(C)on2)ccc1OCC#N	none (no result: CHOP inhibitor)

Compound activity as filed in PubChem.
